EWS-Fli inh: blocks EWS/Fli oncoprotein-driven transcription | A673 NR0B1-luciferase reporter, viability-normalised | inhibition, % at 12.6 µM | 350,000 compounds, 0.67% hits | AID 651661;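 active means mean inhibition of at least 50% after viability correction, with every replicate also passing that limit; inconclusive means mean reaches 50% but only one of two replicates passes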;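 further: firefly luciferase signal divided by Alamar Blue viability fluorescence both relative to DMSO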
LGR2 antag: blocks bursicon-induced cAMP signaling via Drosophila LGR2 | HEK293 LGR2, CRE-luciferase, bursicon-stimulated, 4 h | inhibition, % at 9.99 µM | 380,000 compounds, 0.35% hits;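 active means drop in luminescence signal, shown as inhibition above about 50% in the replicate tests, limit read from the data, passing the limit was not always enough; inconclusive means probably only some replicates passing the limit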;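 further: agonist challenge used bursicon conditioned medium at about half maximal strength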
rRNA inh HTS: selective bacterial rRNA inhibition in E. coli. E. coli WT GFP vs humanized-ribosome RFP mutants, fluorescence, 24 h; active compounds read low; DMSO median 0, no signal -100. GFP signal change (wild-type ribosome), % (no concentration beside the values). 350,000 compounds, 1.6% hits. AID 720706;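 active means significant combined selectivity score with lowered wild-type GFP, culture density cut under 30%, mutant RFP and density less affected; inactive means any of these conditions unmet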
E-selectin induc: E-selectin induction on HUVECs. activation, % at 7.58 µM. 260,000 compounds, 0.37% hits. P16581. HUVEC E-selectin immunofluorescence imaging; normalized: neutral wells 0, TNF-alpha wells 100;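 active means mean E-selectin-positive cell signal at least 10% of the positive control, reached in at least 60% of replicates, without over 20% cell loss; inconclusive means no rule given, readout overlaps actives, possibly toxicity-flagged; inactive means the rest, including those meeting only one limit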
Target sequence (P16581 whole entry, looked up): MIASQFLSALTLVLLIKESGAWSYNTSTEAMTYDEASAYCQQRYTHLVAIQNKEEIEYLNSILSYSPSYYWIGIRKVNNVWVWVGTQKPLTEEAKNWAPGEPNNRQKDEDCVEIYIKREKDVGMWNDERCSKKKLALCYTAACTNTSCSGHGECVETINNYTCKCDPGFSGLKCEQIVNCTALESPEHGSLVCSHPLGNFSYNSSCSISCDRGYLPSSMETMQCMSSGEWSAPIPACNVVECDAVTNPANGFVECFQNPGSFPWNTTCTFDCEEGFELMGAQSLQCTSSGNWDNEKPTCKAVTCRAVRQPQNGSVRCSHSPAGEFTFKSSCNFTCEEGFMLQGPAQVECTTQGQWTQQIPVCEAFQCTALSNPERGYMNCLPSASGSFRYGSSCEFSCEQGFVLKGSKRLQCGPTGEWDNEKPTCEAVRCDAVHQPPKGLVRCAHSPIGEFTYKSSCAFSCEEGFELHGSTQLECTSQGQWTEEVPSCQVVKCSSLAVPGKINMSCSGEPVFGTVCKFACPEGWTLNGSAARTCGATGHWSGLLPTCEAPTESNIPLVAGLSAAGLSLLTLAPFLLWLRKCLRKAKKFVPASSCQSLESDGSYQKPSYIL
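Test system: HUVEC; input: 3,000 HUVEC/well; measured by: immunofluorescence imaging; read-out: % PE-positive cells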
* marks the source's active call; other numbers are inactive results; ? = inconclusive; nt = no result shown. A selection: hits, their analogues and other compounds. The true share with any hit is near 2.4%.

SMILES	EWS-Fli inh	LGR2 antag	rRNA inh HTS	E-selectin induc
CC(Oc1ccc(Cl)cc1Cl)C(=O)NCCCCc1ccccc1 (stereo unspecified)	nt	-6.4	nt	-1.1
Cc1cc(C)c(N=C2C(=O)Nc3ccccc32)c(C)c1	24.0	-7.8	13.4	0.0
Cc1cccc(NC(=S)NCC(C)CSc2ccc(Cl)cc2)c1 (stereo unspecified)	16.3	7.4	-37.5	nt
COc1ccc(CNC(=O)Nc2ccc([N+](=O)[O-])cc2)cc1	-5.9	-34.3	0.2	0.4
COc1ccc(/C=C(\C#N)C(=O)N2CCOCC2)cc1Br	nt	10.0	nt	nt
CN(c1ccccc1)S(=O)(=O)c1ccc(C(=O)NCc2ccc(F)cc2)cc1	14.3	-3.9	-21.7	-0.5
C[C@@H]1CN([C@H](C)CO)C(=O)c2cccc(NC(=O)c3ccncc3)c2O[C@@H]1CN(C)Cc1ccc(C(=O)Nc2ccccc2N)cc1	43.5	0.6	8.8	57.8*
O=C(N/N=C/c1ccccn1)c1ccccc1	-82.7	5.9	-25.5*	nt
CN(CC(=O)Nc1cccc(Cl)c1)S(=O)(=O)c1ccc2[nH]c(=O)oc2c1	-3.1	23.8	-25.0*	nt
Cc1ccc(NC(=O)CN(C)C(=O)Cc2coc3cc(C)c(C)cc23)cc1	1.2	-28.5	-23.3*	nt
COc1ccc(N2C(=O)C3C(C2=O)C3(c2ccccc2)c2ccccc2)cc1 (stereo unspecified)	4.0	26.0	-19.8*	nt
O=C(O)c1cc(S(=O)(=O)N2CCN(C(c3ccccc3)c3ccccc3)CC2)ccc1Cl	-8.3	-2.4	-16.1*	nt
Fc1ccccc1CNCCC(Cc1ccccc1)c1ccc2c(c1)OCO2 (stereo unspecified)	9.3	18.7	-51.0*	-2.4
O=C(O)CCCCCN1C(=O)/C(=C/c2cn(-c3ccccc3)nc2-c2cccs2)SC1=S	9.4	25.4	10.4	0.0
CS(=O)(=O)Nc1ccc2c(c1)[C@@H]1C[C@@H](CC(=O)NCc3ccc(Oc4ccccc4)cc3)O[C@H](CO)[C@@H]1O2	52.7*	-12.3	5.9	1.2
C[C@H]1CN([C@@H](C)CO)C(=O)Cc2cc(NS(C)(=O)=O)ccc2O[C@@H]1CN(C)Cc1ccncc1	8.0	24.7	6.2	449.3*
NC(N)=N/N=C/c1ccc(Cl)c(Cl)c1	3.8	63.5*	-28.5	-0.4
Cc1cc(/C=C(\C#N)C(=O)N2CCOCC2)c(C)n1C1CCCC1	8.3	52.3*	-22.0*	0.2
CCCNC(=O)N1CC2(CN(C(=O)C3CCC3)C2)c2c([nH]c3cc(OC)ccc23)[C@@H]1CO	0.0	-16.6	-1.9	-0.2
C/C(=N/Nc1ccc(C(=O)O)cc1)c1ccc2c(c1)Nc1ccccc1S2	-50.1	-42.1	-17.3	0.6
CS(=O)(=O)Nc1ccc2c(c1)[C@H]1C[C@@H](CC(=O)NCc3ccc(-c4ccccc4)cc3)O[C@@H](CO)[C@H]1O2	4.2	-0.5	-4.5	-0.6
CO[C@H]1CN(C)C(=O)c2ccc(NC(=O)c3ccccc3)cc2OC[C@H](C)NC[C@@H]1C	nt	-0.4	1.8	-0.1
O=C1N[C@H](c2ccccc2)COCc2cnnn2CC[C@@H]1Cc1ccc(-c2ccccc2)cc1	nt	nt	-5.8	nt
Cc1csc2c(N3CCN(C(=S)Nc4ccc(C(F)(F)F)cc4)CC3)ncnc12	9.0	17.8	-32.0*	nt
Cc1nn(-c2ccccc2)nc1C(=O)NNC(=O)c1cccc2ccccc12	15.2	7.8	-21.4*	0.1
SMILES	EWS-Fli inh	LGR2 antag	rRNA inh HTS	E-selectin induc
c1ccc(-c2nnsc2-c2ncc[nH]2)cc1	1.4	0.3	18.4	3.6
CCOc1ccc2oc(C(=O)N(C)CCc3ccc(OC)c(OC)c3)c(C)c2c1	0.3	9.0	-13.5	-0.8
Nc1nc(Cl)cc(Nc2ccccc2Cl)n1	-18.7	-12.6	4.5	0.0
C[C@H](CO)N1C[C@H](C)[C@H](CN(C)C(=O)Nc2ccc3c(c2)OCO3)Oc2ccc(NC(=O)CCCCCC(=O)Nc3ccccc3N)cc2C1=O	-17.1	-1.5	-8.5	23.5
CCN1C(=O)c2ccccc2Sc2ccc(C(=O)O)cc21	-0.1	18.5	-0.4	-0.1
COc1ccc(CN(C)C[C@@H]2Oc3ccc(NC(=O)C4CCCCC4)cc3C(=O)N([C@@H](C)CO)C[C@H]2C)cc1	0.3	2.4	-1.5	-0.4
COc1ccc2c3c([nH]c2c1)[C@H](CO)NCC31CN(S(=O)(=O)c2ccccc2)C1	nt	nt	-3.6	nt
CCOc1ccc2oc(C(=O)N(C)CC(=O)Nc3ccc(OCC)c(OCC)c3)c(C)c2c1	-2.1	-0.5	-28.2*	0.2
CCCCNc1c(-c2cccc(-c3ccc(OC)cc3)c2)nc2ccc(C)cn12	9.5	68.0*	13.0	3.1
O=C1NC(c2cccc(Cl)c2)Oc2ccccc21 (stereo unspecified)	-0.7	-1.1	4.6	0.4
C[C@H](CO)N1C[C@H](C)[C@H](CN(C)C(=O)c2ccccc2)OCCCC[C@H](C)Oc2ccc(NC(=O)Nc3ccc4c(c3)OCO4)cc2C1=O	5.6	2.2	0.9	-0.2
CO[C@@H]1CN(C)C(=O)c2ccc(NS(=O)(=O)CC(F)(F)F)cc2OC[C@@H](C)N(C(=O)NC(C)C)C[C@H]1C	-3.2	17.8	-1.1	-0.4
CC1CC(C)CN(C(=S)SCc2nc(N)nc(Nc3ccccc3)n2)C1 (stereo unspecified)	1.9	-16.7	-21.6*	0.1
CNC[C@H]1Oc2c(NC(=O)c3nc4ccccc4s3)cccc2C(=O)N([C@H](C)CO)C[C@@H]1C	58.4*	22.7	-2.4	-0.1
COc1ccc(CC(=O)Nc2cccc(-c3nnc(-c4cccc(C)c4)o3)c2)cc1OC	nt	?	11.2	nt
C[C@@H]1CN([C@H](C)CO)C(=O)CCCn2nncc2CO[C@@H]1CN(C)CC1CC1	-7.8	-3.2	-0.7	1.0
COc1cccc(C(=O)NNC(=O)Cc2ccc(Cl)cc2)c1	8.7	18.5	-20.6*	-0.2
CCn1nnc2cc(C(=O)O)ccc21	-1.8	5.3	11.8	0.4
Cc1[nH]c2ccc(C(=O)N3CCN(c4ccccc4Cl)CC3)cc2c1C	nt	0.0	-5.1	nt
C[C@@H]1CN([C@H](C)CO)C(=O)Cc2cc(NC(=O)Cc3ccccc3)ccc2O[C@@H]1CN(C)CC1CC1	-1.1	9.3	1.7	-6.9
COc1cccc(/C=N/NC(=O)c2ccc(N3CCCC3=O)cc2)c1	18.0	5.2	-19.0*	-0.2
Cc1noc(C)c1NC(=O)Nc1ccc2c(c1)C(=O)N([C@H](C)CO)C[C@@H](C)[C@H](CN(C)C(=O)Nc1ccc3c(c1)OCO3)O2	4.0	-8.4	3.8	0.1
COCCn1c(SCC(=O)Nc2cccnc2Cl)nc2ccccc21	-9.3	-11.5	-3.7	-0.3
COc1ccc(NC(=O)N(C)C[C@H]2Oc3c(NC(=O)c4cc(C)nn4C)cccc3C(=O)N([C@H](C)CO)C[C@H]2C)cc1	nt	-0.3	1.0	nt
CC(OC(=O)c1ccc(Cl)c(S(=O)(=O)Nc2ccc(F)cc2)c1)C(=O)NC(N)=O (stereo unspecified)	-4.0	-8.2	-25.7*	1.0
Cc1ccc(NCc2nnc(SCC(=O)c3ccc4c(c3)OCCO4)o2)c(C)c1	9.6	7.0	-35.9*	nt
Cc1ccccc1NC(=S)N(Cc1cccs1)C1CCCC1	-1.5	-3.1	-24.0*	-0.2
O=C1c2cccc(NCCCNCCO)c2C(=O)c2cccc(NCCCNCCO)c21	12.9	11.8*	-40.2	5.2
Cc1cccn2c(=O)c3cc(S(=O)(=O)c4ccccc4)c(=N)n(Cc4ccco4)c3nc12	-6.0	-3.6	0.3	-1.7
